Positions count from the first letter of the chain named. “And” between values parts separate entries of the source, which are not always exact repeats. Equal entries are not always repeated.
Experiments:
Type in all cases: biochemical
[1] = biological target: wild-type SUR1/Kir6.2 channel (Homo sapiens, UniProt Q14654); details: 50 μM protamine
Method in brief: (§1)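 Channels expressed in Xenopus oocytes: SUR1 plus Kir6.2 for line 1, Kir6.2ΔC26/G334R for line 2. Inside-out patches were held at −80 mV. Pipette contained (mM) 150 KCl, 10 NaCl, 1 CaCl2, 10 EGTA, 10 HEPES, pH 7.4. […] Signals filtered at 4 kHz, sampled at 20 kHz. Half-amplitude event detection, missed-event-corrected duration histogram fits, n = 5, mean ± SEM.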

[2] = biological target: T1, Kir6.2/ΔC26/G334R channel (slow burst exit gating patches) (Homo sapiens, UniProt Q14654, G334R); details: 50 μM protamine
T1 sequence (Q14654 1-364 G334R limits assumed): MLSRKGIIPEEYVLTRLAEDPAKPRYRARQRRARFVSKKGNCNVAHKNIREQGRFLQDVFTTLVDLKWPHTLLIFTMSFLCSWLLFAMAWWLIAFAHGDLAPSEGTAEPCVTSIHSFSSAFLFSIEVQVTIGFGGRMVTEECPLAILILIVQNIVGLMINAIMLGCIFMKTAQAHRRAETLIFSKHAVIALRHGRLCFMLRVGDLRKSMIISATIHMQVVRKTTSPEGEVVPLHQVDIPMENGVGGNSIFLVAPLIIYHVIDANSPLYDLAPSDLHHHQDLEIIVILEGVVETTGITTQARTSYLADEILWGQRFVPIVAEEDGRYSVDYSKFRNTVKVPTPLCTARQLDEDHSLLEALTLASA
Method in brief: as §1

[3] = biological target: Kir6.2ΔC26 334F channel; assay: ATP inhibition of 334F channels, inside-out patch; details: read-out: Ki,ATP, Xenopus oocytes, without SUR, −80 mV
[4] = biological target: Kir6.2ΔC26 334A channel; assay: ATP inhibition of 334A channels, inside-out patch; details: read-out: Ki,ATP, Xenopus oocytes, without SUR, −80 mV
[5] = biological target: Kir6.2ΔC26 333K channel; assay: ATP inhibition of 333K channels, inside-out patch; details: read-out: Ki,ATP, Xenopus oocytes, without SUR, n = 6
[6] = biological target: T2, Kir6.2ΔC26 G334 (wild type) channel (Homo sapiens, UniProt Q14654); assay: ATP inhibition of wild-type
T2 sequence (Q14654 1-364 limits assumed): T1 sequence (Q14654 1-364 G334R limits assumed) with R334G

[7] = biological target: Kir6.2ΔC26 334E channel; assay: ATP inhibition of 334E channels, inside-out patch; details: read-out: Ki,ATP, Xenopus oocytes, without SUR, −80 mV

Chain of wild-type SUR1/Kir6.2 channel (Q14654 whole entry): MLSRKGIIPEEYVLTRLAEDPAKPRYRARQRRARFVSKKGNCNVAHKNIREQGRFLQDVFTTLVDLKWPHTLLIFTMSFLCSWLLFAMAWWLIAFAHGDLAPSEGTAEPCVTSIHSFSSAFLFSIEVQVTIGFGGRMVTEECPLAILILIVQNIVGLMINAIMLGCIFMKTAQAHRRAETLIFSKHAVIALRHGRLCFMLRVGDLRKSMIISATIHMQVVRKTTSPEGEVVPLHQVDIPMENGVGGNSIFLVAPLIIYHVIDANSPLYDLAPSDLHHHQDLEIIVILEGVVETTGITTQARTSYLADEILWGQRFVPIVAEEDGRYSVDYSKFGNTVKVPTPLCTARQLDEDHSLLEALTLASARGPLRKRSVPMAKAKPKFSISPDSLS
Chain of wild-type SUR1/Kir6.2 channel (Q09428 whole entry partner): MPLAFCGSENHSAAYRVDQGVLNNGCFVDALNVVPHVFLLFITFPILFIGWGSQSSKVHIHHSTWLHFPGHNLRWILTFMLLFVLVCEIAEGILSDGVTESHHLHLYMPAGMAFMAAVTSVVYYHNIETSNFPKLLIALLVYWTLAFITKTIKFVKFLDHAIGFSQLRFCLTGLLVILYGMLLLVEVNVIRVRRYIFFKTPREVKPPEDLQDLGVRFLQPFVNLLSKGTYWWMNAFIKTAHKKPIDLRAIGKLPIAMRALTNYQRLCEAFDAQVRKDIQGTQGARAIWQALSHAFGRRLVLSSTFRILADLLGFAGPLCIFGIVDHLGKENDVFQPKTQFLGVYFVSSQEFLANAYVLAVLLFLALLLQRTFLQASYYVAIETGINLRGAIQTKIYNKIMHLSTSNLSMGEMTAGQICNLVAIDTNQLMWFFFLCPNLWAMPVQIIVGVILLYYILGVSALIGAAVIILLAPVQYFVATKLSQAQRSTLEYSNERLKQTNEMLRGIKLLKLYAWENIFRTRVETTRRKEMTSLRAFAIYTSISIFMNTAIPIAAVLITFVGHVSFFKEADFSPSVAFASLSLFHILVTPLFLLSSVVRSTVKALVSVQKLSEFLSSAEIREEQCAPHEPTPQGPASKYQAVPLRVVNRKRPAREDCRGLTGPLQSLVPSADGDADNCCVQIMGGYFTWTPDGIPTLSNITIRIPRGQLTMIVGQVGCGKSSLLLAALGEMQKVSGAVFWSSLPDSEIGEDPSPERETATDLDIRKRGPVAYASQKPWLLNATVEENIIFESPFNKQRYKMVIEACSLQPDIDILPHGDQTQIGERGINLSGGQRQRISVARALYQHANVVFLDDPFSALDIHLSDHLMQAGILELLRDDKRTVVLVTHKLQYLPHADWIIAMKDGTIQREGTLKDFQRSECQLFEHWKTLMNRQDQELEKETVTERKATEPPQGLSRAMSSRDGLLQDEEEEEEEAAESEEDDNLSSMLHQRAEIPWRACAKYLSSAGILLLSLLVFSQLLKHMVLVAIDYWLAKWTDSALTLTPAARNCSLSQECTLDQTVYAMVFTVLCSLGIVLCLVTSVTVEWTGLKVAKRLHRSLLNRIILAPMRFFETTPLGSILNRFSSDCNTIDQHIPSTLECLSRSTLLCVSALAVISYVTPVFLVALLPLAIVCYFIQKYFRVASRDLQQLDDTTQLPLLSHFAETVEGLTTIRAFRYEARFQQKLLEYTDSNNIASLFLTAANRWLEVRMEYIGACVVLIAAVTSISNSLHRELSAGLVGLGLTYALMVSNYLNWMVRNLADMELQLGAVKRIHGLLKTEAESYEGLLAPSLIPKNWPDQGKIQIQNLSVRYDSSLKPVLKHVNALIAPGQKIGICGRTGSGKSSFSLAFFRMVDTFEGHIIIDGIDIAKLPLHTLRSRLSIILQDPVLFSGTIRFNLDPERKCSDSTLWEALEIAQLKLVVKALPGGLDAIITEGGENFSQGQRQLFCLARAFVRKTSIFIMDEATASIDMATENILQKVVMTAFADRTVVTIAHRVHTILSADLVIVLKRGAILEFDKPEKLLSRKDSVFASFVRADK

Compound: protamine
- mean open time after protamine ([1]; absence of ATP, before protamine 2.1 ± 0.2 ms): 1.0 ± 0.2 ms
- mean burst time after protamine ([1]; absence of ATP, before protamine 48.0 ± 7.4 ms): 2.6 ± 0.9 ms
- effect on gating from the burst ([1]; cytoplasmic face, all six patches): dramatically speeded gating from the burst
- mean open time after protamine ([2]; absence of ATP, n = 5, before protamine 1.9 ± 0.2 ms): 1.1 ± 0.2 ms
- mean burst time after protamine ([2]; absence of ATP, n = 5, before protamine 80.3 ± 10.7 ms): 2.6 ± 1.8 ms
- effect on slowed gating from the burst ([2]; all 12 patches): fully restore the fast gating from the burst

Compound: Nc1ncnc2c1ncn2[C@@H]1O[C@H](COP(=O)(O)OP(=O)([O-])OP(=O)([O-])O)[C@@H](O)[C@H]1O.[Mg+2] [ATP]
- Ki [3]: 3000 µM and 3100 µM
- Ki [4]: 2100 ± 50 µM
- Ki [5]: 2200 ± 300 µM
- inhibition of channel activity ([6]; 10 mM ATP): complete inhibition
- slope factor αH of Hill fit of ATP inhibition ([6]; wild-type channel, αH free variable): 1.0 ± 0.1
- Ki [7]: 5900 ± 20 µM

Source: article PMC2266580 (The Journal of General Physiology, 2005)
